Source: ChEMBL document CHEMBL3272335, “Dibenz[b,e]oxepinalkanoic acids as nonsteroidal antiinflammatory agents. 1. 6,11-Dihydro-11-oxodibenz]b,e]oxepin-2-acetic acids” (J Med Chem, 1977)

Legend:
Rattus norvegicus [1] = test: Antiinflammatory activity in Wistar rat assessed as inhibition of carrageenan-induced paw edema at 50 mg/kg, po administered 1 hr prior to carrageenan challenge measured 3 hrs post-carrageenan injection; format: functional
In short: (§1)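 Female Carworth Wistar rats (120-150 g), ten per group, are fasted 12-16 h with water allowed. Compounds are given orally as an aqueous Tween 80 suspension (10 ml/kg); controls get vehicle. After 1 h, 0.1 ml of 1% carrageenan is injected subplantar into the left hind paw. Paw volume is read by mercury displacement before and 3 h after injection. Result is % edema difference versus control.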

Mus musculus = test: Analgesic activity in po dosed CD-1 mouse assessed as inhibition of phenylquinone-induced writhing administered prior to phenylquinone challenge measured 5 mins after phenylquinone injection; format: functional; details: CD-1, po
In short: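 Male CD-1 Charles River mice (18-24 g), fed ad libitum, are dosed orally with drug as an aqueous suspension with Tween 80 (10 ml/kg); controls get vehicle. Phenylquinone (0.125% in 5% aqueous ethanol) is given ip at 10 ml/kg at the peak-activity time. Writhes are counted for 10 min, starting 5 min post-injection. Ten mice per group, four doses. Result is % inhibition of writhes versus control; ED50 by Litchfield-Wilcoxon.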

Rattus norvegicus [2] = test: Antiinflammatory activity in po dosed Wistar rat assessed as inhibition of carrageenan-induced paw edema administered 1 hr prior to carrageenan challenge measured 3 hrs post-carrageenan injection; format: functional; in short: as §1
[3] = Ulcerogenicity in po dosed Wistar rat assessed as induction of gastric irritation; format: toxicity, organism-based, Stomach; details: in vivo, read-out: ID50 (the source's name)
In short: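 Groups of eight male Wistar rats (150-175 g) are fasted 48 h with water allowed, then dosed orally (10 ml/kg); controls get vehicle. Rats are killed at 3, 5 and 7 h post-dose, and stomach and intestines are examined for erosion, ulcer or perforation. ID50 is the dose causing irritation in 50% of animals.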

Rattus norvegicus [4] = test: Antiinflammatory activity against Mycobacterium butyricum adjuvant-induced polyarthritis in po dosed Lewis albino rat assessed as decrease in adjuvant treated paw edema administered daily for 21 days […]; format: functional
In short: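 Female Charles River-Lewis albino rats (150-170 g), ten per group, housed individually. Heat-killed Mycobacterium butyricum in paraffin oil (0.5 mg/0.1 ml) is injected into the left hind paw. Oral dosing starts the day before adjuvant and continues daily for 21 days, using a Tween 80 aqueous suspension. Paw volume is measured by mercury displacement from injection day onward. ED50 by Litchfield-Wilcoxon, with 95% confidence limits.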

[5] = Therapeutic ratio of ID50 for ulcerogenicity in Wistar rat to ED50 for antiinflammatory activity against Mycobacterium butyricum adjuvant-induced polyarthritis in Lewis albino rat non-injected paw; format: ADME; details: in vivo, read-out: TI
In short: (§2)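 Ratio of the gastric irritation ID50 (oral dose, Wistar rats, lesions scored as irritation in 50% of animals) to the adjuvant polyarthritis ED50 (Lewis rats, 21-day oral dosing). The ED50 is taken from the adjuvant-injected paw or the noninjected paw, with paw volume measured by mercury displacement.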

[6] = Therapeutic ratio of ID50 for ulcerogenicity in Wistar rat to ED50 for antiinflammatory activity against Mycobacterium butyricum adjuvant-induced polyarthritis in Lewis albino rat adjuvant treated paw; format: ADME; details: in vivo, read-out: TI; in short: as §2
Rattus norvegicus [7] = test: Antiinflammatory activity against Mycobacterium butyricum adjuvant-induced polyarthritis in po dosed Lewis albino rat assessed as decrease in non-injected paw edema administered daily for 21 days […]; format: functional
In short: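 Female Charles River-Lewis albino rats, 150-170 g, groups of ten, housed singly; heat-killed dry Mycobacterium butyricum in white paraffin oil (0.5 mg/0.1 ml) injected into left hind paw. Oral dosing as aqueous suspension with Tween 80 (10 ml/kg), starting the day before adjuvant and daily for 21 days; vehicle controls. Paw volume by mercury displacement from injection day onward; ED50 by Litchfield-Wilcoxon with 95% confidence limits.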

Row | Compound | ED50 (Mus musculus) [mg/kg] | ED50 (Rattus norvegicus [2]) [mg/kg] | also measured
1 | O=C(O)Cc1ccc2c(c1)C(=O)c1ccccc1CS2 |  |  | inhibition in vivo at 50 mg/kg (Rattus norvegicus [1]): 42.7%
2 | NC(=O)Cc1ccc2c(c1)C(=O)c1ccccc1CO2 | > 100 | > 100 | 
3 | O=C(O)Cc1ccc2c(c1)Cc1ccccc1CO2 |  | 200 | 
4 | COC(=O)Cc1ccc2c(c1)C(=O)c1ccccc1CO2 | 26.6 | 31 | 
5 | CCOC(=O)Cc1ccc2c(c1)C(=O)c1ccccc1CO2 | > 50 | 6.85 | 
6 | O=C(O)Cc1ccc2c(c1)C(=O)c1ccc(Cl)cc1CO2 | 34.3 | 26.5 | 
7 | COc1ccc2c(c1)COc1ccc(CC(=O)O)cc1C2=O | > 50 | 58.6 | 
8 | O=C(O)Cc1ccc2c(c1)C(=O)c1cc(Cl)ccc1CO2 | > 50 | > 50 | 
9 | CCCOC(=O)Cc1ccc2c(c1)C(=O)c1ccccc1CO2 | 16.7 | 3.55 | 
10 | CC(C)OC(=O)Cc1ccc2c(c1)C(=O)c1ccccc1CO2 | < 50 | 6.84 | 
11 | CCCCOC(=O)Cc1ccc2c(c1)C(=O)c1ccccc1CO2 | 12.7 | 14.7 | 
12 | CCCCCOC(=O)Cc1ccc2c(c1)C(=O)c1ccccc1CO2 | > 50 | 2.9 | 
13 | O=C(Cc1ccc2c(c1)C(=O)c1ccccc1CO2)OCc1ccccc1 |  | > 50 | 
14 | O=C(O)Cc1cc(Cl)c2c(c1)C(=O)c1ccccc1CO2 |  | > 50 | 
15 | O=C(O)Cc1ccc2c(c1)C(=O)c1cccc(Cl)c1CO2 | > 50 | < 50 | 
16 | O=C(O)Cc1ccc2c(c1)C(=O)c1cc(F)ccc1CO2 |  | 356 | 
17 | O=C(O)Cc1ccc2c(c1)C(=O)c1cc(C(F)(F)F)ccc1CO2 |  | > 50 | 
18 | Cc1cccc2c1C(=O)c1cc(CC(=O)O)ccc1OC2 |  | > 50 | 
19 | OCCc1ccc2c(c1)C(O)c1ccccc1CO2 (centres undefined) |  | > 200 | 
20 | COC(=O)Cc1ccc2c(c1)C(O)c1ccccc1CO2 (centres undefined) |  | > 200 | 
21 | COC(=O)Cc1ccc2c(c1)C(OC)c1ccccc1CO2 (centres undefined) |  | > 200 | 
22 | COc1ccc2c(c1)c(CC(=O)O)c(C)n2C(=O)c1ccc(Cl)cc1 [INDOMETHACIN] | 0.7 |  | TD50 [3]: 1.8 mg/kg; ED50 (Rattus norvegicus [4]): 0.47 mg/kg; selectivity ratio [5]: 6.7; selectivity ratio [6]: 3.8; ED50 (Rattus norvegicus [7]): 0.27 mg/kg
23 | O=C(O)Cc1ccc2c(c1)C(=O)c1ccccc1CO2 [ISOXEPAC] | 7.57 |  | TD50 [3]: 82.5 mg/kg; ED50 (Rattus norvegicus [4]): 2.1 mg/kg; selectivity ratio [5]: 78; selectivity ratio [6]: 39; ED50 (Rattus norvegicus [7]): 1.06 mg/kg
